Source: ChEMBL document CHEMBL4387744, “Discovery of conolidine derivative DS39201083 as a potent novel analgesic without mu opioid agonist activity” (Bioorg Med Chem Lett, 2019)

Key:
Mus musculus [1] = assay: Analgesic activity in Slc:ddY mouse assessed as inhibition of acetic acid-induced writhings at 30 mg/kg, po relative to control; format: functional
Method in brief: (§1)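 Acetic acid-induced writhing in Slc:ddY mice after oral dosing. Read-out is reduction (% inhibition) of writhing behaviour. ED50 calculated from the dose-response curve of analgesic activity at 10, 30 and 100 mpk.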

[2] = Distribution coefficient between 1-octanol and phosphate buffer, logD of the compound in pH 7.4 buffer; format: physicochemical; details: 1-octanol/phosphate buffer
Method in brief: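 Log D measured as partitioning between 1-octanol and phosphate-buffered saline at pH 7.4.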

[3] = AUC in ddY mouse 10 mg/kg, po; format: ADME, organism-based; details: in vivo
Method in brief: (§2)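 Plasma pharmacokinetics in ddY mice after a single oral dose of 10 mg/kg, given as a 0.5 w/v% methylcellulose suspension. Reported values are the average of three.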

[4] = Cmax in ddY mouse 10 mg/kg, po; format: ADME, organism-based; design: dose 10 mg/kg, route oral; details: in vivo; method in brief: as §2
[5] = Half life in ddY mouse 10 mg/kg, po; format: ADME, organism-based; details: in vivo; method in brief: as §2
Mus musculus [6] = species on record: Mus musculus; assay: Analgesic activity in Slc:ddY mouse assessed as inhibition of acetic acid-induced writhings; format: functional; method in brief: as §1
Mus musculus [7] = assay: Analgesic activity in Slc:ddY mouse assessed as reduction in sum of the time spent in paw licking or biting responses during phase 1 at 30 mg/kg, po dosed 30 mins before formalin injection by formalin test relative to control; format: functional
Method in brief: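 Formalin test in Slc:ddY mice (n = 8). Compound given p.o. at 30 mg/kg; 30 min later 3.5% formalin (20 μL) injected into the hind paw pad. Read-out is the reduction in summed paw licking and biting time over the first 10 min after injection (initial phase).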

Mu-type opioid receptor [8] = molecular target: T1, Mu-type opioid receptor (Homo sapiens, UniProt P35372); assay: Displacement of [3H]-diprenorphine from MOR (unknown origin); format: ADME
Mu-type opioid receptor [9] = molecular target: T1, Mu-type opioid receptor; assay: Agonist activity at human mu opioid receptor expressed in CHO cells by cAMP assay; format: cell-based
Method in brief: (§3)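 Human MOR expressed in CHO cells; cAMP read-out. EC50 derived from the cAMP response.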

Mu-type opioid receptor [10] = molecular target: T1, Mu-type opioid receptor; assay: Agonist activity at human mu opioid receptor expressed in CHO cells by cAMP assay relative to DAMGO; format: cell-based; method in brief: as §3
Mus musculus [11] = assay: Analgesic activity in Slc:ddY mouse assessed as inhibition of acetic acid-induced writhings at 3 mg/kg, po relative to control; format: functional
Mus musculus [12] = assay: Analgesic activity in Slc:ddY mouse assessed as inhibition of acetic acid-induced writhings at 10 mg/kg, po relative to control; format: functional; method in brief: as §1

T1 sequence (P35372 whole entry): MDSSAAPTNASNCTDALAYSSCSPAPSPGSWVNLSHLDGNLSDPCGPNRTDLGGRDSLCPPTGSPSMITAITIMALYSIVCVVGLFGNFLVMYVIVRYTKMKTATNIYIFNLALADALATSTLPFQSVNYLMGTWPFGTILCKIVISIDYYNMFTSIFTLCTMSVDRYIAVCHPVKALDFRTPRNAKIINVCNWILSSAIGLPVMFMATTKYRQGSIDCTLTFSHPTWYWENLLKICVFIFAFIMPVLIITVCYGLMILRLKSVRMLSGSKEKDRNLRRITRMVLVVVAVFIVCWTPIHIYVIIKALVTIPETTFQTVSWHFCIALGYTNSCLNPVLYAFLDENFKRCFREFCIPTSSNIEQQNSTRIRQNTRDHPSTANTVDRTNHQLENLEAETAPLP

CCC12CCN(CC1)Cc1c([nH]c3ccccc13)C2=O.O=S(=O)(O)O
inhibition in vivo at 30 mg/kg (Mus musculus [1]): 48%
logD [2]: 3
AUC [3]: 1.02 µM·h
Cmax [4]: 710 nM
half-life [5]: 1.28 h

C/C=C1/CN2CCC1C(=O)c1[nH]c3cccc(OC)c3c1C2 (racemic)
inhibition in vivo at 30 mg/kg (Mus musculus [1]): 42%
logD [2]: 3.4

C/C=C1/CN2CCC1C(=O)c1[nH]c3c(OC)cccc3c1C2 (racemic)
inhibition in vivo at 30 mg/kg (Mus musculus [1]): 34%
logD [2]: 3.3

C/C=C1/CN2CCC1C(=O)c1c(c3ccccc3n1C)C2 (racemic)
inhibition in vivo at 30 mg/kg (Mus musculus [1]): 30%
logD [2]: 3.5

CCC1CN2CCC1C(=O)c1[nH]c3ccccc3c1C2 (mixture of isomers)
inhibition in vivo at 30 mg/kg (Mus musculus [1]): 50%

CC12CCN(CC1)Cc1c([nH]c3ccccc13)C2=O.O=S(=O)(O)O
inhibition in vivo at 30 mg/kg (Mus musculus [1]): 90 to 94%
logD [2]: 2.5
AUC [3]: 3.21 µM·h
Cmax [4]: 1250 nM
half-life [5]: 2.33 h
ED50 (Mus musculus [6]): 7.8 mg/kg
inhibition in vivo at 30 mg/kg (Mus musculus [7]): 92%
IC50 (Mu-type opioid receptor [8]): 71 µM
EC50 (Mu-type opioid receptor [9]): > 100 µM
Emax (Mu-type opioid receptor [10]): 12%
inhibition in vivo at 3 mg/kg (Mus musculus [11]): 23%
inhibition in vivo at 10 mg/kg (Mus musculus [12]): 52%

C/C=C1\CN2CCC1C(=O)c1[nH]c3ccccc3c1C2 (racemic)
inhibition in vivo at 30 mg/kg (Mus musculus [1]): 18%
logD [2]: 3.3

C/C=C1/CN2CCC1C(=O)c1[nH]c3cc(OC)ccc3c1C2 (racemic)
inhibition in vivo at 30 mg/kg (Mus musculus [1]): 31%
logD [2]: 3.1

CC/C=C1/CN2CCC1C(=O)c1[nH]c3ccccc3c1C2 (racemic)
inhibition in vivo at 30 mg/kg (Mus musculus [1]): 0%

O=C1c2[nH]c3ccccc3c2CN2CCC1CC2
inhibition in vivo at 30 mg/kg (Mus musculus [1]): 73%
logD [2]: 1.8
AUC [3]: 2.26 µM·h
Cmax [4]: 1160 nM
half-life [5]: 1.17 h
ED50 (Mus musculus [6]): 11 mg/kg
IC50 (Mu-type opioid receptor [8]): > 100 µM
EC50 (Mu-type opioid receptor [9]): > 100 µM
Emax (Mu-type opioid receptor [10]): 13%

C/C=C1/CN2CCC1C(=O)c1[nH]c3ccc(OC)cc3c1C2 (racemic)
inhibition in vivo at 30 mg/kg (Mus musculus [1]): 3%
logD [2]: 3.1

C/C=C1/CN2CCC1C(=O)c1[nH]c3ccccc3c1C2 (racemic)
inhibition in vivo at 30 mg/kg (Mus musculus [1]): 49%

C/C=C1/CN2CC[C@H]1C(=O)c1[nH]c3ccccc3c1C2.O=S(=O)(O)O
inhibition in vivo at 30 mg/kg (Mus musculus [1]): 49%
logD [2]: 2.8
ED50 (Mus musculus [6]): 32 mg/kg
inhibition in vivo at 30 mg/kg (Mus musculus [7]): 43%
IC50 (Mu-type opioid receptor [8]): 70 µM
EC50 (Mu-type opioid receptor [9]): > 100 µM
Emax (Mu-type opioid receptor [10]): 13%
